We go through eight compounds from PubChem BioAssay.

Structures are written as SMILES. Activity calls are given as the source filed them.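 How the source made its calls, unless noted: active means inhibition at or above 50% relative to wild type and mutant plate controls; inactive means inhibition below 50%.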

A short description of test [1]: inhibitors of TNFa-induced NFkB p65 translocation, primary screen, imaging, HUVEC, MLSMR starter and 10KST1 sets (AID 438;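 active means inhibition above 20% together with a positive visual image hit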;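 further: compound added about 3h40 before a 20 min TNFalpha stimulation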;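 on inhibition: signal is the nuclear over cytoplasmic p65 intensity ratio per well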). The settings on record: HUVEC TNFa-induced p65 nuclear translocation; cell count: measured here: nuclei count (cytotoxicity indicator), at 2.08 µM; inhibition: at 2 µM, stronger effect = higher value, 0% TNFa-plus-vehicle, 100% no-TNFa wells.
Test [2] in a line: inhibitors of E-selectin induction by TNFa, primary screen, imaging, HUVEC, immunofluorescence, MLSMR starter and 10KST1 sets (AID 487;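 active means visually confirmed hit in the image check and inhibition above 20%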;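 on inhibition: signal is fraction of cell area covered by stained E-selectin grains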;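 on nuclei count: 100% = median nuclei count of all wells on the same plate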). The settings on record: HUVEC TNFalpha-induced E-selectin immunofluorescence imaging, at 2 µM; inhibition: stronger effect = higher value; nuclei count: measured here: cell number, toxicity.
A short description of test [3]: DUSP6 inhibitors restoring Erk phosphorylation by chemical complementation, primary imaging in DUSP6-transfected HeLa (AID 609;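 active means compounds giving at least 50% inhibition in the cell-based MKP-3 phosphatase rescue imaging test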;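 on inhibition: phospho-Erk level distribution per well compared with pooled transfected vehicle control wells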). The settings on record: HeLa MKP-3 transfected, phospho-Erk imaging KS statistic, at 10 µM, cells stimulated with TPA for 15 min.
For test [4], the target named is Dual specificity protein phosphatase 6 (Homo sapiens) (UniProt Q16828). The description is as above. Conditions: HeLa MKP-3 transfected, phospho-Erk imaging KS statistic; at 10 µM; stronger effect = higher value; cells stimulated with TPA for 15 min.
The target of test [5] is Voltage-gated potassium channel subunit beta-2 (Rattus norvegicus) (UniProt P62483). As to the kind of experiment: KvBeta enzyme negative modulators, primary screen, biochemical, NADPH fluorescence (AID 622;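 active means fluorescence slope higher than the sample average by over 3 SD, cut at about -0.22 in these data, passing the limit was not always enough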;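 further: slope of raw intensity against log time taken from 70 to 1610 s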). Conditions: recombinant KvBeta, 4-cyanobenzaldehyde reduction, at 10 µM, stronger effect = higher value.
For test [6] the target is unchanged. The test is described as follows: KvBeta positive modulators, primary screen, biochemical, NADPH fluorescence (AID 623;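 active means NADPH fluorescence slope more negative than the mean of all samples by about 3 SD, 99.7% confidence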;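 further: fluorescence intensity change per second fitted from 20 to 320 s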). Conditions: Recombinant KvBeta, NADPH fluorescence decrease slope, 10 min; at 10 µM; stronger effect = lower value.
Test [7] deals with Alpha-2C adrenergic receptor (Homo sapiens) (UniProt P18825). The test is described as follows: modulators of alpha2C/GIRK thallium flux, primary screen, cell-based, HEK293 alpha2C/GIRK1/2 (AID 624;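 active means fluorescence slope after compound addition differing from the mean of all screened samples at 99.7% confidence, in either direction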;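 further: slope of fluorescence ratio to pre-addition baseline per second over 15 to 24 s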). The settings on record: thallium flux BTC fluorescence, at 10 µM, actives lie on both sides.
The nature of test [8]: inhibitors of larval lipid processing in zebrafish, primary screen, whole organism, PED6 fluorescence, gall bladder and intestine (AID 686;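 active means a full or partial loss of lipid-probe fluorescence in the fish gall bladder, intestine or both, judged by eye; inactive means no fluorescence loss, or compound toxic to the fish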;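 further: larvae 5 to 7 days old with five fish per well; signal comes from phospholipase A2 cleavage of quenched PED6 carried via bile; overnight exposure to compound and PED6 before scoring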). The settings on record: Zebrafish larvae PED6 lipid processing, fluorescence scoring; screened at 20 µM (by protocol). The method in brief: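 Test system – live zebrafish larvae aged 5-7 days, whole organism · Buffer or medium – E3 fish medium · Reagent – quenched phospholipase substrate PED6, 100 nM final, ingested by larvae · Doses – 20 µM single dose · Incubation – overnight compound and PED6 incubation · Technique – visual fluorescence microscopy scoring of gall bladder, gut · Read-out basis – visual per-well fluorescence inhibition score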

Test [9] in a line: inhibitors of Chlamydomonas gravitaxis, primary screen, whole organism, Chlamydomonas reinhardtii, WT vs cilia-less mutant, absorbance, 96-well (AID 463189).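 Further: 0% = wild type cc124 cells in DMSO and 100% = ciliumless bld1 mutant cells.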 The settings on record: OD600 absorbance, 2 days, at 10 µM, stronger effect = higher value.
The mark [10] stands for this setting: measured here: cell density z-score.
[11] abbreviates: measured here: nuclear c-Myc green intensity z-score.
[12] abbreviates: measured here: nuclear pErk red intensity z-score, stronger effect = higher value.

Broadly, the inhibition is the drop in the measured response relative to a control, in per cent.

Chain of Alpha-2C adrenergic receptor (Homo sapiens) (P18825 whole entry, looked up): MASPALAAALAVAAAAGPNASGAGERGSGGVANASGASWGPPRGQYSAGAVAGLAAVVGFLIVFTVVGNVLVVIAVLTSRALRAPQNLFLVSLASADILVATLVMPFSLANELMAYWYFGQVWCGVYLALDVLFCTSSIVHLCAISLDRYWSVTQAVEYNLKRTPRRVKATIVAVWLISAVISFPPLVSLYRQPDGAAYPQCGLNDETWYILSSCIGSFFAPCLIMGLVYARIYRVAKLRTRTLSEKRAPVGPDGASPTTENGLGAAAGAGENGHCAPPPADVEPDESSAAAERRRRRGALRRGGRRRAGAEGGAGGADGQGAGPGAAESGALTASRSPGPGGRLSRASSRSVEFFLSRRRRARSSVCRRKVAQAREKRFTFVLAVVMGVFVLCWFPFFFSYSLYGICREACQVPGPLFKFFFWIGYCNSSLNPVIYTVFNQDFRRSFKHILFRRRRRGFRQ
Chain of Voltage-gated potassium channel subunit beta-2 (Rattus norvegicus) (P62483 whole entry, looked up): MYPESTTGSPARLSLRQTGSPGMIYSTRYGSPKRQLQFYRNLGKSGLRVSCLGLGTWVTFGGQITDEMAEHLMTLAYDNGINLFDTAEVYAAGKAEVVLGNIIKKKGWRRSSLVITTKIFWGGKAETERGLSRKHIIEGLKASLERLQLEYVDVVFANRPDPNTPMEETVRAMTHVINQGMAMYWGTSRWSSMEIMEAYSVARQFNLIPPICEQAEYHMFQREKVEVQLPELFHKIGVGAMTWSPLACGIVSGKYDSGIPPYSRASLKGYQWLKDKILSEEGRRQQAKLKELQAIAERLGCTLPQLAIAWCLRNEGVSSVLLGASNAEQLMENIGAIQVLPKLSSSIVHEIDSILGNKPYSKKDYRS
Chain of Dual specificity protein phosphatase 6 (Homo sapiens) (Q16828 whole entry, looked up): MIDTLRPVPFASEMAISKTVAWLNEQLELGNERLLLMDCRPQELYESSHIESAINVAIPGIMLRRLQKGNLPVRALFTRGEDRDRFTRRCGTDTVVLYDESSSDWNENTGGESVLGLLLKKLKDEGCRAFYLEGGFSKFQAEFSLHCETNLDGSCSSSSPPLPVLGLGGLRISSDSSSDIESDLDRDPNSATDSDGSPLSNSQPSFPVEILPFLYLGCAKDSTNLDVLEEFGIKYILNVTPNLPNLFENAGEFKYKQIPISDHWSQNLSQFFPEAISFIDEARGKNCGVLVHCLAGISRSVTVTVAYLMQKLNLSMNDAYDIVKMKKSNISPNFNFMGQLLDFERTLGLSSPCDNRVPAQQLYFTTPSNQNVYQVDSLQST

`COc1cccc(-c2nnc3sc(-c4ccc(Cl)cc4)nn23)c1`: the cell count in test [1] amounted to 588. Besides, the inhibition in [1] is 3.2% (inactive); in test [2], 19.9% (inactive); in [4] it was -4.27% (inactive); in [9], 5.02% (inactive). The nuclei count in test [2] is 102%. Besides, the results for the z-score in [3] (setting [10]), in [3] (setting [11]) and in test [3] (setting [12]) were 0.426, -0.269 and 0.00297, respectively. The fluorescence slope in test [5] was -0.385 (inactive). Moreover, in test [6], the NADPH fluorescence slope is -1.5e-05 (inactive). In test [7], the slope was 0.00661 (inactive). Also, the compound was called inactive in test [8].

Turning to `COc1nc(N(C)S(=O)(=O)c2ccc(C)cc2)nc(C)c1Cl`, the cell count in [1] was 587. Also, the inhibition in test [1] was -20% (inactive); in [2], -69% (inactive); in [4], 7.73% (inactive); in test [9], -4.99% (inactive). This compound gave a nuclei count in [2] of 177%. The results for the z-score in [3] (setting [10]), in test [3] (setting [11]) and in test [3] (setting [12]) were -0.267, -0.856 and 1.29, respectively. The fluorescence slope in test [5] is -0.362 (inactive). In addition, the NADPH fluorescence slope in [6] is -1.7e-05 (inactive). In test [7], the slope is 0.00412 (inactive). The compound was called inactive in test [8].

On to `COC(=O)c1ccc(-c2sc3nc(N4CCOCC4)c4c(c3c2N)CC(C)(C)OC4)o1`, for which the cell count in [1] turned out to be 595. Further, the inhibition was -19.5% (inactive) in [1], -62.4% (inactive) in [2], -0.624% (inactive) in [4] and -4.84% (inactive) in [9]. In test [2], the nuclei count is 153%. For the same compound, the values for the z-score in [3] (setting [10]), in [3] (setting [11]) and in test [3] (setting [12]) were -1.25, 1.71 and 2.19, respectively. Also, the fluorescence slope in test [5] is -0.16 (inactive). In test [6], the NADPH fluorescence slope was -2.4e-05 (inactive). For the same compound, the slope in test [7] was 0.00678 (inactive). The compound was called inactive in [8].

As for `COc1cccc(-c2nn3c(-c4ccco4)nnc3s2)c1`, the cell count in test [1] turned out to be 611. Moreover, the inhibition in test [1] is -8.6% (inactive); in test [2], 16.8% (inactive); in [4], 2.92% (inactive); in test [9], -2.32% (inactive). Further, in test [2], the nuclei count came to 155%. Also, the z-score in test [3] (setting [10]) was 0.808; in test [3] (setting [11]), -0.226; in test [3] (setting [12]) it was -0.00224. For the same compound, in [5], the fluorescence slope was -0.406 (inactive). In addition, in test [6], the NADPH fluorescence slope was -0.000142 (inactive). Further, the slope in test [7] was 0.00559 (inactive). Besides, in test [8], the call was inactive.

Consider `CCOC(=O)C(c1ccccc1)N1CCN(c2ccc(OC)cc2)CC1` (centres undefined), for which the cell count in [1] turned out to be 365. Further, the inhibition in test [1] was -5.2% (inactive); in [2], -72.8% (inactive); in [4], 11.4% (inactive); in test [9], -10% (inactive). In addition, the nuclei count in [2] worked out at 146%. Besides, the z-score was -0.336 in test [3] (setting [10]), -0.989 in [3] (setting [11]) and -1.39 in test [3] (setting [12]). Besides, the fluorescence slope in [5] was -0.422 (inactive). Further, in test [6], the NADPH fluorescence slope was -0.000118 (inactive). The slope in [7] was 0.00552 (inactive). In test [8], the call was inactive.

`C#CCSC1=C(C#N)C(c2cccs2)C(C(=O)OCC)=C(C)N1` (centres undefined): the cell count in test [1] turned out to be 674. Also, the inhibition in [1] is -1.7% (inactive); in test [2] it was -59.4% (inactive); in test [4] it was -7.28% (inactive); in test [9], -6.51% (inactive). Besides, the nuclei count in test [2] is 167%. The z-score in test [3] (setting [10]) was -0.719; in [3] (setting [11]), 0.591; in test [3] (setting [12]) it was 0.242. Also, in test [5], the fluorescence slope was -0.417 (inactive). Also, in [6], the NADPH fluorescence slope is 4.3e-06 (inactive). In addition, the slope in [7] is 0.00405 (inactive). In addition, the result in [8] was inactive.

Take `COC(=O)CSc1nnc2n(-c3ccc(OC)cc3)c(=O)c3c4c(sc3n12)CCCCC4`: the cell count in test [1] worked out at 607. The inhibition in test [1] is -2.8% (inactive); in test [2] it was -233% (inactive); in test [4], 1.04% (inactive); in test [9] it was -10.1% (inactive). This compound showed a nuclei count in [2] of 149%. For the same compound, the z-score is -0.0268 in [3] (setting [10]), 0.911 in test [3] (setting [11]) and -4.12 in [3] (setting [12]). In addition, the fluorescence slope in test [5] is -0.411 (inactive). The NADPH fluorescence slope in [6] is -4.4e-05 (inactive). Further, in test [7], the slope is 0.00667 (inactive). Also, in [8], the outcome was inactive.

As for `COC(=O)CN(c1cc(OC)ccc1OC)S(=O)(=O)c1ccc(OC)c(OC)c1`, the cell count in [1] came to 365. Moreover, the inhibition was -5% (inactive) in test [1], -37.1% (inactive) in test [2], -2.59% (inactive) in test [4] and -0.193% (inactive) in test [9]. The compound also came in with a nuclei count in test [2] of 130%. For the same compound, the z-score in test [3] (setting [10]) was -0.822; in test [3] (setting [11]) it was 0.297; in test [3] (setting [12]) it was -0.958. In addition, the fluorescence slope in [5] was -0.417 (inactive). The NADPH fluorescence slope in [6] was -0.000193 (inactive). Moreover, in test [7], the slope is 0.00438 (inactive). Moreover, in test [8], the result was inactive.
